Type in all cases: functional
In one assay the test system is A549. Nature of the assay: Cytotoxicity against human A549 cells assessed as growth inhibition at 40 uM after 48 hrs by MTT assay relative to control. The note with it: A549, 48 h, read-out: GI. In a few lines: (§1)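 Single-concentration MTT screen. Cells were seeded, allowed to adhere for 24 h, and exposed to compound for 48 h. MTT (5 mg/mL) was added for the last 4 h, then DMSO, with absorbance read at 570 nm. Result is inhibition rate (%) at the stated concentration; mean of three independent experiments.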
In general terms: Tetrazolium dyes change colour on reduction, which living cells bring about.

The test system of a further assay is HepG2. Nature of the assay: Cytotoxicity against human HepG2 cells assessed as growth inhibition at 40 uM after 48 hrs by MTT assay relative to control. The note with it: HepG2, 48 h, read-out: GI. In a few lines: as §1
For a further assay, the system named is MDA-MB-231. The assay can be described thus: Cytotoxicity against human MDA-MB-231 cells assessed as growth inhibition at 40 uM after 48 hrs by MTT assay relative to control. Particulars: MDA-MB-231, 48 h, read-out: GI. In a few lines: as §1

Regarding `CC1=C(CCC(=O)O)C(=O)c2c(O)cccc2C1=O`, the inhibition of growth at 40 µM with A549 stood at 12.3%; in the assay on HepG2 it was 25.3%; in the assay with MDA-MB-231, 8.7%.

(Values after ChEMBL document CHEMBL4152263, “Novel anticancer hybrids from diazen-1-ium-1,2-diolate nitric oxide donor and ROS inducer plumbagin: Design, synthesis and biological evaluations” (Eur J Med Chem, 2018).)
